Legend:
Mus musculus [1] = experiment: Lowest dose potentiating the awakening effect of phenethylamine (10 mg/kg, subcutaneous) in mice pretreated with reserpine
Monoamine oxidase [2] = target: T1, Monoamine oxidase (Mus musculus, UniProt Q8BW75+Q64133); experiment: Inhibitory activity of Monoamine oxidase at mouse forebrain homogenate by displacing [14C]5-HT (serotonin); assay type: tissue-based; conditions: in the assay text read “[3H]5-HT” for “[14C]5-HT”
T1 sequence (Q8BW75 whole entry): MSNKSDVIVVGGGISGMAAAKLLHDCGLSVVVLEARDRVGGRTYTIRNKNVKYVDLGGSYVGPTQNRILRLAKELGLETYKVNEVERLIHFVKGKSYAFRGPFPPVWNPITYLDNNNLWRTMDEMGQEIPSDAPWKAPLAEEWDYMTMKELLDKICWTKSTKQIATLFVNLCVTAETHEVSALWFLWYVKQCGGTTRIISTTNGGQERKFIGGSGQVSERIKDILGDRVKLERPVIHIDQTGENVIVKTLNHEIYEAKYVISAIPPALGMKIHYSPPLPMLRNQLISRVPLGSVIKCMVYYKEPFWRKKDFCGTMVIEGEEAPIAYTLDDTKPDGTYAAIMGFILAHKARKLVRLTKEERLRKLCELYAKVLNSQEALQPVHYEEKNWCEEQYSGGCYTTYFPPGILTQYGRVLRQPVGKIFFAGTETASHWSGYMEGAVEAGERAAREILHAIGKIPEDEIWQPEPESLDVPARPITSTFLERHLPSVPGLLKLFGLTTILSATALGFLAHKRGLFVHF
T1 sequence (Q64133 whole entry): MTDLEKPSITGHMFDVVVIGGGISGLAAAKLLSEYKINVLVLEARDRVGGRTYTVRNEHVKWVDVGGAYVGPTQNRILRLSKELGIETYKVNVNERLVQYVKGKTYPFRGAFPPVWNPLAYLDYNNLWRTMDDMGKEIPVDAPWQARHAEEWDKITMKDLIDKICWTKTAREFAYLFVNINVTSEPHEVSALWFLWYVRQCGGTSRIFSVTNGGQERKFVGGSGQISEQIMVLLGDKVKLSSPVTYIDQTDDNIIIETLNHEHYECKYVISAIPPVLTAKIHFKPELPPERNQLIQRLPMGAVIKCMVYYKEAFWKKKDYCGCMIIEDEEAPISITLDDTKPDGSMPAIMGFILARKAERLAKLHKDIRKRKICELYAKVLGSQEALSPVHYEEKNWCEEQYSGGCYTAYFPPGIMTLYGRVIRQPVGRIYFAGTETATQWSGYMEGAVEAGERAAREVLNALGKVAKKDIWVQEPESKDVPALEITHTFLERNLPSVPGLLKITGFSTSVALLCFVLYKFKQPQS
In short: (§1)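 Male NMRI mice (18–22 g) dosed ip (0.2 mL/20 g) and killed 1 h later, five per dose. Forebrain was homogenized in 10 vol ice-cold 0.1 M sodium phosphate, pH 7.4, and incubated 10 min at 37 °C with 10 μM [14C]PEA plus 10 μM [3H]5-HT. Acid metabolites were extracted into ethyl acetate and 3H/14C counted in separate channels.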

Monoamine oxidase [3] = target: T1, Monoamine oxidase; experiment: Inhibitory activity of Monoamine oxidase at mouse forebrain homogenate by displacing [14C]PEA (phenethylamine); assay type: tissue-based
In short: as §1

Monoamine oxidase [4] = target: T2, Monoamine oxidase (Rattus norvegicus, UniProt P19643+P21396); experiment: In vitro inhibition of Monoamine oxidase at rat hyphalamic mitochondrial PEA by displacing 2.5 uM of [14C]PEA.; assay type: protein assay
T2 sequence (P19643 whole entry): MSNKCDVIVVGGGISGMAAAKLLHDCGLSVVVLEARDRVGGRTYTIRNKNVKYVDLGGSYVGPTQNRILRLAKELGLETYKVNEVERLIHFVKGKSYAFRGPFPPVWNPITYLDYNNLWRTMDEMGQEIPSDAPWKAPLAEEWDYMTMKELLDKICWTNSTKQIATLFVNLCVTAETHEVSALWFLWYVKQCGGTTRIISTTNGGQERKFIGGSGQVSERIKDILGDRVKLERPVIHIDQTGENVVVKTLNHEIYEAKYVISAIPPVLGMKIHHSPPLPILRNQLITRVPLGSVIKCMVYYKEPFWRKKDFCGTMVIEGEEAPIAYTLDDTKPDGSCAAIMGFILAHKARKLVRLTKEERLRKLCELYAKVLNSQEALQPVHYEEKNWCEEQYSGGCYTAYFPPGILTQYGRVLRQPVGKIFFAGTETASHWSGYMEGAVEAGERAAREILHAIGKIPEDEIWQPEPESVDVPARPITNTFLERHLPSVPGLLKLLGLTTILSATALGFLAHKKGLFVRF
T2 sequence (P21396 whole entry): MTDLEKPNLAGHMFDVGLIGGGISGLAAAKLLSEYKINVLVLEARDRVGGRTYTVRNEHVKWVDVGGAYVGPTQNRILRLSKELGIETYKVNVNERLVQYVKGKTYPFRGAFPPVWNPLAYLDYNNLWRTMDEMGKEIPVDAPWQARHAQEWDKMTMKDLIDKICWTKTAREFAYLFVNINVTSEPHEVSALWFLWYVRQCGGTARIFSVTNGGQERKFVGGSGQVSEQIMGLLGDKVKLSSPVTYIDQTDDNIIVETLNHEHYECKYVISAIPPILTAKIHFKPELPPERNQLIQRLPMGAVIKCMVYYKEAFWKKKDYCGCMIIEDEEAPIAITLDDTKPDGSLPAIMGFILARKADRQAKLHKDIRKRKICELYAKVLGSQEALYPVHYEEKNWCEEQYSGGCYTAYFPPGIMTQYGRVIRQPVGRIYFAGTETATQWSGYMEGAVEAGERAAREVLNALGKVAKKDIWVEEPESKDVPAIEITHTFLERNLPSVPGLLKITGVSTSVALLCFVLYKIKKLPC

Monoamine oxidase [5] = target: T2, Monoamine oxidase; experiment: In vitro inhibition of Monoamine oxidase at rat hyphalamic mitochondrial 5-HT by displacing 2.5 uM of [14C]5-HT.; assay type: protein assay
Monoamine oxidase [6] = target: T1, Monoamine oxidase; experiment: Inhibitory activity of Monoamine oxidase at mouse forebrain homogenate by displacing [14C]PEA; assay type: tissue-based
In short: as §1

Mus musculus [7] = experiment: Lowest dose potentiating the awakening effect of phenethylamine (10 mg/kg, subcutaneous) in mice pretreated with reserpine; assay type: functional
In short: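 Mice were pretreated with reserpine 5 mg/kg sc 18 h beforehand. Test compound was given ip 1 h before PEA hydrochloride 10 mg/kg sc.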

Monoamine oxidase [8] = target: T1, Monoamine oxidase; experiment: Inhibitory activity of Monoamine oxidase at mouse forebrain homogenate by displacing [14C]5-HT; assay type: tissue-based
In short: as §1

Mus musculus [9] = experiment: Compound was injected ip 1 hr prior to 90 mg/kg iv of […] evaluation of tremor in mice; assay type: functional
In short: (§2)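 Test compound given ip 1 h before iv dl-5-HTP, 90 mg/kg, in mice. The 5-HTP syndrome was scored per Ross et al. for head twitches, tremor and abduction. Values are ED50 in μmol/kg ip.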

Mus musculus [10] = experiment: Compound was injected ip 1 hr prior to 90 mg/kg iv of […] evaluation of head twitches in mice; assay type: functional
In short: as §2

Mus musculus [11] = experiment: Compound was injected ip 1 hr prior to 90 mg/kg iv of […] evaluation of abduction in mice; assay type: functional
In short: as §2

SMILES | Potentiation (Mus musculus [1]) | ED50 (Monoamine oxidase [2]) | ED50 (Monoamine oxidase [3]) | IC50 (Monoamine oxidase [4]) | IC50 (Monoamine oxidase [5]) | ED50 (Monoamine oxidase [6]) | Potentiation (Mus musculus [7]) | ED50 (Monoamine oxidase [8]) | ED50 (Mus musculus [9]) | ED50 (Mus musculus [10]) | ED50 (Mus musculus [11])
C#CCN(C)CCCOc1ccc(Cl)cc1Cl [CLORGILINE] | >65 µM/kg | 2.6 µM/kg | > 65 µM/kg |  |  |  |  |  |  |  | 
C=C=CCNCc1ccccc1 |  |  |  | 0.15 µM | 1.8 µM | 6 µM/kg | 26 µM/kg | > 51 µM/kg |  |  | 
C=C=C(CNC)Cc1ccccc1 |  |  |  | 0.44 µM | 6.2 µM | 11 µM/kg | 76 µM/kg | > 38 µM/kg |  |  | 
CC=C=CCN(C)Cc1ccccc1 |  |  |  | 15 µM | 29 µM | 36 µM/kg |  | > 72 µM/kg |  |  | 
C=C=CCN(C)C(C)Cc1ccccc1 (centres undefined) |  |  |  | 4.7 µM | 0.8 µM | 52 µM/kg | 34 µM/kg | > 69 µM/kg |  |  | 
C=C=C(CN)Cc1ccc(OC)cc1 |  |  |  | 0.58 µM | 0.7 µM | 16 µM/kg | 36 µM/kg | 39 µM/kg |  |  | 
C=C=CCN(C)CCCOc1ccc(Cl)cc1Cl |  |  |  | 4.6 µM | 0.004 µM | 33 µM/kg | 60 µM/kg | 6 µM/kg | 5.1 µmol/kg | 1.7 µmol/kg | 5.4 µmol/kg
C=C=C(Cc1ccccc1)CN(C)C |  |  |  | > 100 µM | 25 µM | 54 µM/kg | > 72 µM/kg | > 72 µM/kg |  |  | 
C#CCN(C)[C@H](C)Cc1ccccc1 [SELEGILINE] |  |  |  |  |  | 2 µM/kg | 5 µM/kg | > 89 µM/kg |  |  | 
C=C=C(CN)c1ccccc1 |  |  |  | 0.24 µM | 7.2 µM | 8 µM/kg | >79 µM/kg | > 39 µM/kg |  |  | 
C=C=C(CN)Cc1ccc(Cl)cc1 |  |  |  | 0.04 µM | 0.26 µM | 7 µM/kg | 35 µM/kg | 18 µM/kg |  |  | 
C=C=CCN1CCc2ccccc2C1 |  |  |  | 4.3 µM | 7 µM | > 90 µM/kg | >90 µM/kg | > 90 µM/kg |  |  | 
C=C=C(CN)Cc1ccc(C)cc1 |  |  |  | 0.36 µM | 1.1 µM | 23 µM/kg | >38 µM/kg | > 38 µM/kg |  |  | 
C=C=CCN(C)Cc1ccccc1 |  |  |  | 0.17 µM | 8.2 µM | 17 µM/kg |  | > 48 µM/kg |  |  | 
CC=C=CCN(C)Cc1ccccc1.O=C(O)C(=O)O (stereo in doubt; (S)(+)2) |  |  |  | 50 µM | 51 µM | 54 µM/kg | >72 µM/kg | > 72 µM/kg |  |  | 
C=C=CC(C)N(C)Cc1ccccc1 (centres undefined) |  |  |  | > 100 µM | 43 µM |  |  |  |  |  | 
C=C=C(CN)Cc1ccccc1 |  |  |  | 0.14 µM | 20 µM | 12 µM/kg | 51 µM/kg | > 26 µM/kg |  |  | 
C=C=CCN(C)C1CCc2ccccc21 (centres undefined) |  |  |  | 0.36 µM | 1.8 µM | 1.7 µM/kg | 9 µM/kg | 35 µM/kg |  |  | 
CC=C=CCN(C)Cc1ccccc1.O=C(O)C(=O)O (stereo in doubt; (R)(-)2) |  |  |  | 2.3 µM | 17 µM | 20 µM/kg | 72 µM/kg | > 36 µM/kg |  |  | 
